# Most compounds without a hit are left out; they make up all but 4.1% or so of the library.
# UPR XBP1 act – activators of adaptive XBP1 UPR arm, primary screen, cell-based, CHO-XBP1 luciferase reporter, luminescence, uHTS; IRE1-XBP1 UPR activation; percent of tunicamycin response, DMSO as zero; activation, % at 20 µM; 0.33% of 330,000 active; AID 463104, 2010;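 active means versus positive control, 20 µM dose yields 30% or more activation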
#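 Test system: CHO-XBP1 luciferase reporter cells | Buffer or medium: Serum-containing F12 medium, 10% FBS | Schedule: 6 h compound exposure at 37 °C, 5% CO2 | Detection: Steady-Glo luciferase glow luminescence, 10 min after reagent addition | Read-out basis: Activation, % of tunicamycin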
# Mdm2 MdmX PPI – inhibitors of human Mdm2-MdmX association, primary screen, cell-based, luminescence, split luciferase, SaOS-2, uHTS; SaOS-2 split-luciferase Mdm2/MdmX complementation; 3% of 330,000 active; AID 485346, 2010; inhibition, % at 8 µM; Protein Mdm4 (Homo sapiens) + E3 ubiquitin-protein ligase Mdm2 (Homo sapiens), …;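 active means inhibition of at least 50% at 8 µM in the primary screen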
# UBC13 polyUb – UBC13 polyubiquitin chain formation inhibitors, primary screen, biochemical, TR-FRET, uHTS | Ubiquitin-conjugating enzyme E2 N (Homo sapiens), P61088 | AID 485273, 2010 | inhibition, % at 20 µM | 0.47% of 330,000 active; in the data active means inhibition above about 45%, passing the limit was not always enough
# Apaf1 inhib – inhibitors of human Apaf-1 apoptosome, primary screen, biochemical, DEVD-Rh110 fluorescence, uHTS. reconstituted apoptosome caspase-3 activity. Apoptotic protease-activating factor 1 (Homo sapiens), O14727. inhibition, % at 20 µM. 0.71% of 330,000 active; active means inhibition of at least 40% at 20 µM
#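 System: reconstituted apoptosome with Apaf-1, cytochrome c, caspase-9, procaspase-3, dATP; Signal: Rh110 fluorescence intensity; Schedule: 30 min compound preincubation, 50 min activation, room temperature; Reagent: cytochrome c trigger plus (Z-DEVD)2-Rh110 caspase-3 substrate.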
# UPR CHOP act – activators of apoptotic CHOP UPR arm, primary screen, cell-based, CHO-CHOP luciferase reporter, luminescence, uHTS; UPR activation; percent of tunicamycin response over DMSO baseline; activation, % at 10 µM; 0.34% of 330,000 active; AID 449763, 2010;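 active means at 10 µM dose, activation of 40% or more, normalized to positive control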
#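 measured by = luciferase luminescence | assay system = CHO-CHOP cells, stable luciferase reporter of PERK-eIF2a-CHOP signalling | amount = 500 reporter cells seeded per well | timing = 6 h compound exposure at 37 °C after overnight seeding | controls = positive tunicamycin 10 µg/mL, negative DMSO alone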
# Mdm2-MdmX conf – Mdm2-MdmX complex disruptors, retested hits, confirmation, luminescence, single concentration. 55% of 10,000 active. inhibition, % at 8 µM. shares compounds with Mdm2 MdmX PPI. AID 489028, 2010. Mdm2-MdmX binding, luminescent assay; in the data active means inhibition above about 40%
# Full FLuc ctr – full-length luciferase signal inhibition, confirmation, counter-screen for Mdm2/MdmX interaction inhibitor project, cell-based, single concentration, SaOS-2; shares compounds with Mdm2 MdmX PPI; SaOS-2 full-length luciferase counterscreen, luminescence; inhibition, % at 8 µM; 77% of 6,200 active; AID 504607, 2011;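 active means mean inhibition at 8 µM reaching about 37%, which flags the compound as non-specific, limit read from the data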;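 further: p53-null SaOS-2 cells with luciferase driven by a doxycycline-inducible promoter; compound on cells about two nights before reading with doxycycline added after day one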
# A number is an active result; n = inactive; x = not tested or not shown.
SMILES,UPR XBP1 act,Mdm2 MdmX PPI,UBC13 polyUb,Apaf1 inhib,UPR CHOP act,Mdm2-MdmX conf,others
CCCN(CCC)C(=O)CSc1nc2n[nH]c(C)c2c(=N)n1-c1ccc(OCC)cc1,n,n,n,n,n,x,
COc1ccc(-c2ccc(/C=C3\C(=O)N(c4ccccc4)N=C3c3ccccc3)o2)c([N+](=O)[O-])c1,n,n,n,n,n,x,
CCN(CC)c1ccc2nc3ccccc3[n+](CC)c2c1,n,53,n,n,n,n,
O=C(CSc1nnc(-c2cccnc2)o1)Nc1ccccc1F,n,n,n,n,n,x,
CCCS(=O)(=O)c1c(S(=O)(=O)CCC)c2c(C)cccn2c1C(=O)N/N=C/c1cc(O)cc(O)c1,n,58.2,n,n,n,57.0,Full FLuc ctr=37.0
CN1CCN(NC(=O)/C=C/c2cccc(Cl)c2)CC1,n,n,n,n,n,x,
C/C(Cl)=C\Cn1c(O)c(N=O)c2ccccc21,n,n,n,n,n,x,
CCOc1ccc(NS(=O)(=O)c2ccc(NC(=O)[C@@H]3CCCC[C@@H]3C(=O)O)cc2)cc1,n,n,n,n,n,x,
COC(=O)C(Cc1c[nH]c2ccccc12)NC(=O)c1cc(-c2ccc(OC)c(OC)c2)oc1C (configuration not stated),n,n,n,n,n,x,
COCCCNc1nc(N)c([N+](=O)[O-])c(Nc2ccccc2OC)n1,n,61.1,n,n,n,n,
Oc1ccc(-c2nc(-c3ccc(F)cc3)c(-c3ccncc3)[nH]2)cc1,n,78.9,n,n,n,n,Full FLuc ctr=75.5
Cc1cc(C)c(C(=O)/C=C/c2cccc3ccccc23)c(=O)[nH]1,n,88.2,n,n,n,94.3,Full FLuc ctr=58.0
NCCCC[C@@H](C(=O)N1CCNCC1)n1cc([C@@H](N)CC(N)=O)nn1,n,n,n,n,n,x,
CS(=O)(=O)Nc1cccc2cccnc12,n,n,n,n,n,x,
COc1ccc(-n2nnnc2-c2cccc(OC)c2)cc1,n,56.1,n,n,n,54.5,Full FLuc ctr=66.5
Cc1c(NS(=O)(=O)c2ccc3c(c2)Cc2ccccc2-3)c(=O)n(-c2ccccc2)n1C,n,n,n,n,n,x,
CCOc1ccccc1CNC(=O)C1CCCN(c2nnc(C)c3c(C)n(-c4ccccc4)nc23)C1 (configuration not stated),n,89.7,n,n,n,40.6,Full FLuc ctr=n
C=CCN1C(=O)/C(=C\c2ccc(Oc3nc(N4CCOCC4)nc(N4CCOCC4)n3)c(OC)c2)SC1=S,n,n,n,n,n,x,
COc1ccc(-c2n(Cc3ccccc3)c3ccccc3[n+]2Cc2ccccc2)cc1,n,89,n,n,n,89,Full FLuc ctr=n
CC(C)(C)OC(=O)NCCc1nnc(S(=O)(=O)Cc2ccc(Cl)cc2Cl)o1,n,76.8,n,n,n,59.0,Full FLuc ctr=n
CN(CC(=O)Nc1c(Cl)cccc1Cl)C(=O)CCNS(=O)(=O)c1ccccc1C(F)(F)F,n,n,n,n,n,x,
O=C(NCCc1ccccn1)c1cc(-c2ccccc2Cl)nc2ccccc12,n,n,n,n,n,x,
COc1cc(NC(=O)c2oc3ccccc3c2C)ccc1NC(=O)c1ccco1,n,63,n,n,n,n,Full FLuc ctr=56
O=C(Nc1ccccc1NC(=O)c1ccccc1Cl)c1ccccc1Cl,n,n,n,n,n,x,
COc1ccc2oc(/C=C/N(C)C)c(C(=O)c3ccc(Cl)cc3)c2c1,n,79,n,n,n,n,
SMILES,UPR XBP1 act,Mdm2 MdmX PPI,UBC13 polyUb,Apaf1 inhib,UPR CHOP act,Mdm2-MdmX conf,others
COc1ccc(-c2csc(N3CCN(c4cc(C)nc5ccccc45)CC3)n2)cc1OC,n,96,n,n,n,58,Full FLuc ctr=74
COCCCNC(=O)CC1C(=O)N(Cc2ccccc2)C(C)c2nc3ccccc3n21 (configuration not stated),n,n,n,n,n,x,
COc1ccc(N(C)S(=O)(=O)c2cccc(C(=O)OCC(=O)c3c(N)n(C)c(=O)n(C)c3=O)c2)cc1,n,n,n,n,n,x,
O=C(O)c1nn(CCOc2c(Cl)cccc2Cl)c(=O)c2ccccc12,n,69,n,n,n,54,Full FLuc ctr=44
Cn1c(=O)c(C(=O)COC(=O)c2cc(-c3ccco3)nc3ccccc23)c(N)n(CC2CC2)c1=O,n,n,n,n,n,x,
Cc1ccn(-c2cc(O)c(-n3ccc(C)n3)cc2O)n1,n,n,n,n,n,x,
CN(C)c1nc(-c2ccccc2)c2cc(Cl)ccc2n1,n,n,n,n,n,x,
CN1/C(=C/C(=O)c2nc(S(C)(=O)=O)ncc2Cl)C(C)(C)c2ccccc21,n,100.3,n,n,n,100.1,Full FLuc ctr=51.8
COc1cc(C(CCN2CCCC2)c2c(OC)cc(OC)c3ccc(=O)oc23)cc(OC)c1OC (configuration not stated),n,n,n,n,n,x,
COc1ccc(Cc2nnc(N/N=C/c3ccc(O)cc3)[nH]c2=O)cc1OC,n,66,n,n,n,70,Full FLuc ctr=n
O=S(=O)(NCC(Nc1ccc(Cl)cc1)c1ccccc1)c1ccccc1 (configuration not stated),n,n,n,n,n,x,
CCOc1ccc(OCCOc2ncnc3ccccc23)cc1,n,n,n,n,n,x,
Oc1c(N=NC(=S)Nc2ccccc2F)c2ccccc2n1Cc1ccc(F)cc1,n,59.4,n,n,n,47.0,Full FLuc ctr=55.2
OC(CNCc1ccc(-c2ccccc2)cc1)c1ccccc1 (configuration not stated),n,53.1,n,n,n,57.6,Full FLuc ctr=n
CN(C(=O)CSc1nnc(-c2ccco2)n1C)C1CCCCC1,n,n,n,n,n,x,
O=C(NC(=S)NNC(=O)c1cnccn1)c1ccc(Cl)cc1,n,69.2,n,n,n,n,Full FLuc ctr=47.7
CCN1CCc2c(C#N)c(NCc3ccccc3)nc(N(CC)CC)c2C1,n,n,n,n,n,x,
CC(C)c1ccc2[nH]c(O)c(N=NC(=O)c3cccc(S(=O)(=O)Nc4ccccc4Cl)c3)c2c1,n,n,n,n,n,x,
Cc1onc(-c2ccccc2Cl)c1C(=O)Oc1cccc2cccnc12,n,n,n,n,n,x,
CC(C)(C)OC(=O)NCCCC[C@H](NC(=O)c1[nH]cnc1C(=O)N[C@@H](Cc1ccccc1)C(=O)OC(C)(C)C)C(=O)OC(C)(C)C,n,62,n,n,n,n,
Cc1cnc(C(=O)NNC(=O)c2ccc(Br)cc2)cn1,n,61,n,n,n,n,Full FLuc ctr=69
CCCOc1ccc(NC(=O)C2CC(=O)N(C)C(=Nc3cccc(OC)c3)S2)cc1 (configuration not stated),n,n,n,n,n,x,

# Bioassay records from PubChem.
